From ChEMBL document CHEMBL4138271, “Crystal Structures and Human Leukemia Cell Apoptosis Inducible Activities of Parthenolide Analogues Isolated from Piptocoma rufescens” (J Nat Prod, 2018)
Active and inactive are the calls of the source. The rule behind the calls is not given here.

Assays:
EOL1 [1] = experiment: Induction of apoptosis in human EOL-1 cells assessed as late apoptotic cells at 6 uM after 24 hrs by Annexin-V FITC/7-AAD staining based flow cytometric method (reference value: 0.535%); assay type: functional
MOLM-13 [2] = experiment: Induction of apoptosis in human MOLM13 cells assessed as late apoptotic cells at 6 uM after 24 hrs by Annexin-V FITC/7-AAD staining based flow cytometric method (reference value: 1.43%); assay type: functional
MOLM-13 [3] = experiment: Induction of apoptosis in human MOLM13 cells assessed as necrotic cells at 6 uM after 24 hrs by Annexin-V FITC/7-AAD staining based flow cytometric method (reference value: 0%); assay type: functional
EOL1 [4] = experiment: Induction of apoptosis in human EOL-1 cells assessed as early apoptotic cells at 6 uM after 24 hrs by Annexin-V FITC/7-AAD staining based flow cytometric method (reference value: 1.94%); assay type: functional
[5] = target: Transcription factor p65 (Homo sapiens) (UniProt Q04206); experiment: Inhibition of NFkappaB p65 in human MOLM13 cells at 10 uM after 72 hrs by immunoblotting method; assay type: cell-based
Chain of Transcription factor p65 (Homo sapiens) (Q04206 whole entry): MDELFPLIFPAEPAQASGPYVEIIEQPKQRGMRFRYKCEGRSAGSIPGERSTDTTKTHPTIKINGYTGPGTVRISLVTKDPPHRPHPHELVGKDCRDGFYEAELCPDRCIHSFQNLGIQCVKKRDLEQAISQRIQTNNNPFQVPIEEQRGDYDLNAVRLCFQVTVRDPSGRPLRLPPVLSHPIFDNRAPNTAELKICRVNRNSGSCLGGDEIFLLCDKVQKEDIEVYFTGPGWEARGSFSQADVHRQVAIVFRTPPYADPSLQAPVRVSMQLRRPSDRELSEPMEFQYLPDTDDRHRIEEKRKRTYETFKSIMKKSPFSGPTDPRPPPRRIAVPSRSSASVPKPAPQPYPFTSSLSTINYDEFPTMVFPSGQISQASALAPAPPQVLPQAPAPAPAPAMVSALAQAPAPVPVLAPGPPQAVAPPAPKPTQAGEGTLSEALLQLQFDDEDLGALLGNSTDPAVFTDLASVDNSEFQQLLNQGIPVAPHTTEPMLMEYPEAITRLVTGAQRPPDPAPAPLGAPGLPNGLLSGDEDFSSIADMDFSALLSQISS
Outline: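 MOLM-13 or EOL-1 cells treated 72 h at 10 μM. Cells washed in ice-cold PBS and lysed in hypertonic NP-40 buffer (10 mM HEPES pH 7.5, 0.5 M NaCl) with protease/phosphatase inhibitors. Protein measured by BCA; SDS-PAGE onto PVDF. Probed 12 h with rabbit monoclonal NF-κB-p65 antibody, goat β-actin as loading control, then chemiluminescence. Blots representative of three independent experiments.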

MOLM-13 [6] = experiment: Synergistic antileukemic activity against human MOLM13 cells assessed as concentration required for <= 75% cell survival after 72 hrs in presence of midostaurin by CellTiter 96 AQueous One solution cell proliferation assay; assay type: functional
EOL1 [7] = experiment: Induction of apoptosis in human EOL-1 cells assessed as early apoptotic cells at 12 uM after 24 hrs by Annexin-V FITC/7-AAD staining based flow cytometric method (reference value: 1.94%); assay type: functional
EOL1 [8] = experiment: Induction of apoptosis in human EOL-1 cells assessed as late apoptotic cells at 3 uM after 24 hrs by Annexin-V FITC/7-AAD staining based flow cytometric method (reference value: 0.535%); assay type: functional
MOLM-13 [9] = experiment: Cytotoxicity against human MOLM13 cells after 72 hrs by MTS assay; assay type: functional, cell-based; conditions: MOLM-13, 72 h
MOLM-13 [10] = experiment: Induction of apoptosis in human MOLM13 cells assessed as early apoptotic cells at 6 uM after 24 hrs by Annexin-V FITC/7-AAD staining based flow cytometric method (reference value: 11.8%); assay type: functional
EOL1 [11] = experiment: Induction of apoptosis in human EOL-1 cells assessed as live cells at 6 uM after 24 hrs by Annexin-V FITC/7-AAD staining based flow cytometric method (reference value: 97.5%); assay type: functional
MOLM-13 [12] = experiment: Induction of apoptosis in human MOLM13 cells assessed as caspase-3 activation at 10 uM after 72 hrs by immunoblotting analysis; assay type: functional, cell-based
Outline: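 MOLM-13 cells treated 72 h with test compounds at 10 μM or PKC412 at 10 nM. Cells washed in ice-cold PBS, lysed at 10^8 cells/mL in NP-40 hypertonic buffer (pH 7.5) with protease/phosphatase inhibitors, then run on SDS-PAGE and PVDF. Blots probed 12 h with rabbit monoclonal cleaved caspase-3 (Asp175), β-actin as loading control. Representative of three independent experiments.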

EOL1 [13] = experiment: Induction of apoptosis in human EOL-1 cells assessed as live cells at 3 uM after 24 hrs by Annexin-V FITC/7-AAD staining based flow cytometric method (reference value: 97.5%); assay type: functional
MOLM-13 [14] = experiment: Induction of apoptosis in human MOLM13 cells assessed as live cells at 12 uM after 24 hrs by Annexin-V FITC/7-AAD staining based flow cytometric method (reference value: 86.8%); assay type: functional
MOLM-13 [15] = experiment: Induction of apoptosis in human MOLM13 cells assessed as early apoptotic cells at 12 uM after 24 hrs by Annexin-V FITC/7-AAD staining based flow cytometric method (reference value: 11.8%); assay type: functional
MOLM-13 [16] = experiment: Induction of apoptosis in human MOLM13 cells assessed as late apoptotic cells at 12 uM after 24 hrs by Annexin-V FITC/7-AAD staining based flow cytometric method (reference value: 1.43%); assay type: functional
MOLM-13 [17] = experiment: Induction of apoptosis in human MOLM13 cells assessed as live cells at 3 uM after 24 hrs by Annexin-V FITC/7-AAD staining based flow cytometric method (reference value: 86.8%); assay type: functional
MOLM-13 [18] = experiment: Induction of apoptosis in human MOLM13 cells assessed as live cells at 6 uM after 24 hrs by Annexin-V FITC/7-AAD staining based flow cytometric method (reference value: 86.8%); assay type: functional
EOL1 [19] = experiment: Induction of apoptosis in human EOL-1 cells assessed as late apoptotic cells at 12 uM after 24 hrs by Annexin-V FITC/7-AAD staining based flow cytometric method (reference value: 0.535%); assay type: functional
EOL1 [20] = experiment: Induction of apoptosis in human EOL-1 cells assessed as necrotic cells at 6 uM after 24 hrs by Annexin-V FITC/7-AAD staining based flow cytometric method (reference value: 0.032%); assay type: functional
EOL1 [21] = experiment: Induction of apoptosis in human EOL-1 cells assessed as live cells at 12 uM after 24 hrs by Annexin-V FITC/7-AAD staining based flow cytometric method (reference value: 97.5%); assay type: functional
MOLM-13 [22] = experiment: Induction of apoptosis in human MOLM13 cells assessed as necrotic cells at 12 uM after 24 hrs by Annexin-V FITC/7-AAD staining based flow cytometric method (reference value: 0%); assay type: functional
EOL1 [23] = experiment: Induction of apoptosis in human EOL-1 cells assessed as early apoptotic cells at 3 uM after 24 hrs by Annexin-V FITC/7-AAD staining based flow cytometric method (reference value: 1.94%); assay type: functional
EOL1 [24] = experiment: Synergistic antileukemic activity against human EOL-1 cells assessed as concentration required for <= 75% cell survival after 72 hrs in presence of midostaurin by CellTiter 96 AQueous One solution cell proliferation assay; assay type: functional
EOL1 [25] = experiment: Induction of apoptosis in human EOL-1 cells assessed as necrotic cells at 12 uM after 24 hrs by Annexin-V FITC/7-AAD staining based flow cytometric method (reference value: 0.032%); assay type: functional
EOL1 [26] = experiment: Cytotoxicity against human EOL-1 cells after 72 hrs by MTS assay; assay type: functional, cell-based; conditions: EOL1, 72 h
MOLM-13 [27] = experiment: Induction of apoptosis in human MOLM13 cells assessed as necrotic cells at 3 uM after 24 hrs by Annexin-V FITC/7-AAD staining based flow cytometric method (reference value: 0%); assay type: functional
HT-29 = experiment: Cytotoxicity against human HT-29 cells after 72 hrs by MTS assay; assay type: functional, cell-based; conditions: HT-29, 72 h
MOLM-13 [28] = experiment: Induction of apoptosis in human MOLM13 cells assessed as late apoptotic cells at 3 uM after 24 hrs by Annexin-V FITC/7-AAD staining based flow cytometric method (reference value: 1.43%); assay type: functional
EOL1 [29] = experiment: Induction of apoptosis in human EOL-1 cells assessed as necrotic cells at 3 uM after 24 hrs by Annexin-V FITC/7-AAD staining based flow cytometric method (reference value: 0.032%); assay type: functional
MOLM-13 [30] = experiment: Induction of apoptosis in human MOLM13 cells assessed as early apoptotic cells at 3 uM after 24 hrs by Annexin-V FITC/7-AAD staining based flow cytometric method (reference value: 11.8%); assay type: functional
EOL1 [31] = experiment: Induction of apoptosis in human EOL-1 cells assessed as caspase-3 activation at 10 uM after 72 hrs by immunoblotting analysis; assay type: functional, cell-based
Outline: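 EOL-1 cells (RPMI 1640, 10% FBS, 37 °C, 5% CO2) exposed 72 h; compounds at 10 μM, PKC412 at 10 nM. Harvested, PBS-washed, lysed in hypertonic NP-40 buffer with protease/phosphatase inhibitors; SDS-PAGE, PVDF transfer, rabbit monoclonal cleaved caspase-3 (Asp175) antibody 12 h, secondary 1 h, chemiluminescent detection; β-actin loading control. Representative blots of three independent experiments.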

inhibition [5]: Active
Structure (SMILES): C=C1C(=O)O[C@@H]2C[C@@H](C)CCC(=O)[C@](C)(OC(C)=O)C[C@H](OC(=O)/C(C)=C\C)[C@@H]12
Activity (EOL1 [1]): 0.545%
Activity (MOLM-13 [2]): 1.19%
Activity (MOLM-13 [3]): 0.314%
Activity (EOL1 [4]): 1.66%
Activity (MOLM-13 [6]): 4.9 µM
Activity (EOL1 [7]): 1.4%
Activity (EOL1 [8]): 0.417%
IC50 (MOLM-13 [9]): 10 µM
Activity (MOLM-13 [10]): 4.87%
Activity (EOL1 [11]): 97.7%
Activity (MOLM-13 [12]): Active
Activity (EOL1 [13]): 97.9%
Activity (MOLM-13 [14]): 36.6%
Activity (MOLM-13 [15]): 6.8%
Activity (MOLM-13 [16]): 39.7%
Activity (MOLM-13 [17]): 94.7%
Activity (MOLM-13 [18]): 93.6%
Activity (EOL1 [19]): 4.7%
Activity (EOL1 [20]): 0.096%
Activity (EOL1 [21]): 93.4%
Activity (MOLM-13 [22]): 16.9%
Activity (EOL1 [23]): 1.64%
Activity (EOL1 [24]): 2.5 µM
Activity (EOL1 [25]): 0.497%
IC50 (EOL1 [26]): 8 µM
Activity (MOLM-13 [27]): 0.056%
IC50 (HT-29): 3 µM
Activity (MOLM-13 [28]): 0.817%
Activity (EOL1 [29]): 0.043%
Activity (MOLM-13 [30]): 4.46%
Activity (EOL1 [31]): Active
